Here are results for 4 compounds from ChEMBL document CHEMBL4680268, “Pharmacomodulations of the benzoyl-thiosemicarbazide scaffold reveal antimicrobial agents targeting d-alanyl-d-alanine ligase in bacterio” (Eur J Med Chem, 2020).

In brackets after ≈: the same amount, converted by molar mass. Activity calls are given as the source filed them. The rule behind the calls is not given here. Bounds are passed on as bounds.

In data set [1] the test system is Cell membrane. In words: Disruption of bacterial cell membrane in Staphylococcus aureus ATCC 25923 assessed as reduction in bacterial colonies at 5X MIC measured after 2 hrs by time-kill kinetics assay.
Data set [2] has as its system Enterococcus faecalis. In words: Antibacterial activity against Enterococcus faecalis ATCC 29212 assessed as reduction in bacterial growth incubated for 18 to 24 hrs by broth microdilution method. To be noted: time 18-24 hrs. The class given is functional.
The test system of data set [3] is THP-1. In words: Cytotoxicity against human THP-1 cells assessed as reduction in cell viability at 1 times MIC measured after 1 to 2 hrs by trypan blue exclusion assay. The data set is classed as cell-based. As to conditions: time 1-2 hrs. The gist of the method:
(§1)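 Aliquots taken at 1, 2, 6, 24 h, mixed 1:1 with 0.4% Trypan blue for 5 min; percent blue-stained cells counted by light microscopy. DMSO control; triplicate, mean ± SD.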

A further data set concerns Klebsiella pneumoniae. In words: Antibacterial activity against Klebsiella pneumoniae ATCC700603 assessed as reduction in bacterial growth incubated for 18 to 24 hrs by broth microdilution method. The data set is classed as functional, organism-based. As to conditions: 700603, time 18-24 hrs. The gist of the method:
(§2)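 Microdilution in cation-adjusted Mueller-Hinton broth per CLSI; two-fold compound series in CAMHB with 5% DMSO mixed 1:1 with bacterial suspension, giving 10⁶ bacteria/mL inoculum and 2.5% DMSO final. Top concentrations 0.1, 0.4 or 0.8 mM depending on solubility. Incubated 18–24 h at 37 °C; MIC read as lowest concentration preventing visible growth.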

The subject of data set [4] is Staphylococcus aureus. In words: Antibacterial activity against Staphylococcus aureus ATCC 25923 assessed as reduction in bacterial growth incubated for 18 to 24 hrs by broth microdilution method. The class given is functional. To be noted: time 18-24 hrs.
The subject of the next data set is Pseudomonas aeruginosa. In words: Antibacterial activity against Pseudomonas aeruginosa PAO1 assessed as reduction in bacterial growth incubated for 18 to 24 hrs by broth microdilution method. The class given is functional, organism-based. To be noted: time 18-24 hrs. The gist of the method:
as §2

Data set [5] deals with Staphylococcus aureus. In words: Antibacterial activity against methicillin and linezolid resistant Staphylococcus aureus NRS119 assessed as reduction in bacterial growth incubated for 18 to 24 hrs by broth microdilution method. The class given is functional. To be noted: time 18-24 hrs. The gist of the method:
(§3)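 Broth microdilution in cation-adjusted Mueller-Hinton broth per CLSI; inoculum 10⁶ bacteria/mL. Two-fold serial dilutions, compound in broth with 5% DMSO mixed 1:1 with bacterial suspension, giving 2.5% DMSO final. Top concentration 0.1, 0.4 or 0.8 mM depending on solubility. Incubated 18–24 h at 37 °C. MIC = lowest concentration preventing visible growth.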

In data set [6] the test system is Staphylococcus aureus. In words: Antibacterial activity against hospital-acquired vancomycin resistant Staphylococcus aureus VRS-1 assessed as reduction in bacterial growth incubated for 18 to 24 hrs by broth microdilution method. The class given is functional. As to conditions: time 18-24 hrs. The gist of the method:
as §3

For data set [7], the system named is Staphylococcus aureus. In words: Antibacterial activity against methicillin resistant and vancomycin intermediate resistant Staphylococcus aureus MU50 assessed as reduction in bacterial growth incubated for 18 to 24 hrs by broth microdilution method. The data set is classed as functional. To be noted: time 18-24 hrs. The gist of the method:
as §3

Data set [8] is described as follows: Cytotoxicity against human THP-1 cells assessed as reduction in cell viability at 2 times MIC measured after 1 to 2 hrs by trypan blue exclusion assay. As to conditions: time 1-2 hrs, read-out: INH. The data set is classed as cell-based. The gist of the method:
as §1

In data set [9] the test system is Staphylococcus aureus. In words: Antibacterial activity against community-acquired methicillin and erythromycin resistant Staphylococcus aureus SA325 assessed as reduction in bacterial growth incubated for 18 to 24 hrs by broth microdilution method. The data set is classed as functional. To be noted: time 18-24 hrs. The gist of the method: as §3
For data set [10], the system named is Staphylococcus aureus. In words: Bacteriostatic activity against Staphylococcus aureus ATCC 25923 assessed as reduction in bacterial growth at 1 and 2 times MIC measured upto 24 hrs by time kill assay. The class given is functional, organism-based. As to conditions: time hrs <=24. The gist of the method: (§4)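 S. aureus ATCC 25923 grown overnight in CAMHB, pelleted, resuspended; compound added at 1, 2 or 5× MIC to give 10⁶ CFU/mL start with 5% DMSO (DMSO-only control). Sampled at 0, 5, 15, 30 min, 1, 2, 7, 24 h; 10-fold PBS dilutions plated on charcoal TSA, counted after 24 h at 37 °C. Bactericidal = ≥3-log₁₀ drop in 24 h; triplicate, mean ± SD.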

In data set [11] the test system is Staphylococcus aureus. In words: Inhibition of Ddl in Staphylococcus aureus ATCC 25923 assessed as increase in D-Ala/D-Ala-D-Ala ratio at 2 times MIC incubated for 30 mins by UHPLC-MS/MS analysis. The gist of the method: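 Log-phase S. aureus ATCC 25923 in MHB with 5% DMSO (from OD₆₀₀ 0.05) treated with compound at 2× MIC for 0–30 min; untreated and D-cycloserine 2× MIC controls. Cells chilled, pelleted, washed in M9, lysed in ice-cold MeOH/H₂O/formic acid 80:20:0.1, supernatants derivatized with Marfey's reagent in triplicate; L-Ala, D-Ala, D-Ala-D-Ala quantified by UPLC-MS/MS.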

The test system of data set [12] is Enterococcus faecalis. In words: Antibacterial activity against vancomycin resistant Enterococcus faecalis BM4390 harboring VanB mutant with inactive Ddl and constitutive expression of D-Ala-D-Lac assessed as reduction in bacterial growth incubated for 18 to 24 hrs by broth microdilution method. The class given is functional. As to conditions: time 18-24 hrs. The gist of the method:
as §3

Data set [13] deals with Staphylococcus aureus. In words: Antibacterial activity against hospital-acquired methicillin/ciprofloxacin and moxifloxacin resistant Staphylococcus aureus SA481 assessed as reduction in bacterial growth incubated for 18 to 24 hrs by broth microdilution method. The data set is classed as functional. As to conditions: time 18-24 hrs. The gist of the method: as §3
Data set [14] relates to THP-1. In words: Cytotoxicity against human THP-1 cells assessed as reduction in cell viability at 2 to 5 times MIC measured after 6 hrs by trypan blue exclusion assay. To be noted: thp-1, 6 h. The data set is classed as cell-based. The gist of the method:
as §1

Data set [15] deals with Enterococcus faecalis. In words: Antibacterial activity against vancomycin resistant Enterococcus faecalis JH2-2::C1 harboring constitutive expression of Ddl and vanB ligase assessed as reduction in bacterial growth incubated for 18 to 24 hrs by broth microdilution method. The class given is functional. As to conditions: time 18-24 hrs. The gist of the method: as §3
Data set [16] relates to Staphylococcus aureus. In words: Bactericidal activity against Staphylococcus aureus ATCC 25923 assessed as reduction in bacterial growth at 5 times MIC measured after 24 hrs by time kill assay. The class given is functional, organism-based. The gist of the method:
as §4

Data set [17] concerns Cell membrane. In words: Disruption of bacterial cell membrane in Staphylococcus aureus ATCC 25923 assessed as increase in PI uptake by measuring increase in fluorescence intensity at 5 times MIC measured every 10 mins for 2 hrs by PI dye based spectrophotometry. The gist of the method: (§5)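 Mid-log S. aureus ATCC 25923 (grown in MHB from OD₆₀₀ 0.05) washed into BET buffer (pH 7.5) at 1.11×10⁶ CFU/mL with 12 nM propidium iodide; compound at 1, 2, 5× MIC, 5% DMSO final. SDS 0.5% positive, buffer negative control. Fluorescence (ex 532/em 620 nm) read in the dark every 10 min for 2 h; triplicate.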

The next data set deals with Escherichia coli. In words: Antibacterial activity against Escherichia coli ATCC 25922 assessed as reduction in bacterial growth incubated for 18 to 24 hrs by broth microdilution method. As to conditions: time 18-24 hrs. The data set is classed as functional, organism-based. The gist of the method: as §2
In data set [18] the test system is THP-1. In words: Cytotoxicity against human THP-1 cells assessed as reduction in cell viability at 1 times MIC measured after 6 hrs by trypan blue exclusion assay. The class given is cell-based. To be noted: thp-1, 6 h. The gist of the method: as §1
Data set [19] is described as follows: Inhibition of recombinant Enterococcus faecalis C-terminal His6-tagged DdlB expressed in Escherichia coli LMG194 using D-Ala as substrate preincubated with enzyme for 30 mins followed by substrate addition and measured after 20 mins by malachite green based colorimetric analysis. The gist of the method: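 DdlB (20 mg/L) malachite green phosphate assay: enzyme, inhibitor and 500 µM ATP preincubated 30 min at 30 °C in Tris-HCl pH 7.4 buffer with MgCl₂, KCl and 10% DMSO, then 1 mM D-Ala for 20 min; A650 read. IC₅₀ from 11 concentrations, also run with 0.01% Triton X-100; mean ± SD of triplicates, n ≥ 2; EC₅₀ given where maximal inhibition stayed below 50%.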

Data set [20] relates to Enterococcus faecalis. In words: Antibacterial activity against vancomycin resistant Enterococcus faecalis BM4575 harboring VanE genotype, constitutive expression of Ddl and VanE D-Ala-D-Ser ligase assessed as reduction in bacterial growth incubated for 18 to 24 hrs by broth microdilution method. The class given is functional. As to conditions: time 18-24 hrs. The gist of the method: as §3

Data set [21] has as its system Cell membrane. In words: Disruption of bacterial cell membrane in Staphylococcus aureus ATCC 25923 assessed as increase in PI uptake at 1 to 5 times MIC measured every 10 mins for 2 hrs by PI dye based spectrophotometry. The gist of the method:
as §5

A short description of data set [22]: Inhibition of Ddl in Streptococcus faecalis ATCC 8043 using D-[1-14C]-alanine as substrate preincubated with enzyme for 40 mins followed by substrate and addition and measured after 30 mins by TLC analysis. Further details: species or system Enterococcus faecalis.

`Oc1ccccc1/C=N/NC(=S)Nc1ccc(Cl)c(Cl)c1`: the Activity in the data set with Cell membrane [1] is < 1 log10CFU/ml; with THP-1 [3], “Non-Toxic”; with THP-1 [14], “Toxic”; with Cell membrane [17] it was 15 RFU; with THP-1 [18], “Non-Toxic”. In addition, the MIC in the data set on Enterococcus faecalis [2] is 12.5 µM (≈ 4.25 µg/mL); in the data set with Staphylococcus aureus [4] it was 12.5 µM (≈ 4.25 µg/mL); with Staphylococcus aureus [5], 12.5 µM (≈ 4.25 µg/mL); in the data set on Staphylococcus aureus [6], 12.5 µM (≈ 4.25 µg/mL); in the data set with Staphylococcus aureus [7] it was 25 µM (≈ 8.51 µg/mL); in the data set on Staphylococcus aureus [9] it was 25 µM (≈ 8.51 µg/mL). In addition, the minimal inhibitory concentration (MIC) in the data set on Enterococcus faecalis [12] amounted to 6.25 µM (≈ 2.13 µg/mL); in the data set with Staphylococcus aureus [13] it was 25 µM (≈ 8.51 µg/mL); in the data set on Enterococcus faecalis [15], 3.12 µM (≈ 1.06 µg/mL); in the data set on Enterococcus faecalis [20] it was 6.25 µM (≈ 2.13 µg/mL). The result in the data set with Klebsiella pneumoniae, in the data set with Pseudomonas aeruginosa and in the data set with Escherichia coli was inactive. Also, the cytotoxicity at 2 x MIC in data set [8] worked out at 5%. Also, the outcome in the data set with Staphylococcus aureus [10] and in the data set with Staphylococcus aureus [16] was Active. In the data set on Staphylococcus aureus [11], the inhibition result is “Active”. For the same compound, the half-maximal inhibitory concentration (IC50) in data set [19] stood at 1480 nM.

Turning to `N[C@H]1CONC1=O` [LEVCYCLOSERINE], the minimum inhibitory concentration (MIC) with Enterococcus faecalis [2] worked out at 1250 µM (≈ 128 µg/mL); in the data set on Staphylococcus aureus [4] it was 313 µM (≈ 32 µg/mL); with Staphylococcus aureus [5] it was 627 µM (≈ 64 µg/mL); with Staphylococcus aureus [6], 157 µM (≈ 16 µg/mL); in the data set on Staphylococcus aureus [7] it was 627 µM (≈ 64 µg/mL); in the data set with Staphylococcus aureus [9] it was 1250 µM (≈ 128 µg/mL). Moreover, the minimum inhibitory concentration (MIC) with Enterococcus faecalis [12] is 5020 µM (≈ 512 µg/mL); with Staphylococcus aureus [13], 1250 µM (≈ 128 µg/mL); in the data set with Enterococcus faecalis [15], 5020 µM (≈ 512 µg/mL); with Enterococcus faecalis [20], > 5020 µM. Moreover, the inhibition result with Staphylococcus aureus [11] is “Active”. Besides, the outcome in the data set with Cell membrane [21] was inactive. Also, in [19], the IC50 came to 262000 nM.

In turn, `C[C@@H](CP(=O)(O)[C@@H](C)N)C(=O)O` displayed an inhibitory constant (Ki) in [22] of 4000 nM.

Turning to `O=C(NNC(=S)Nc1ccc(Cl)c(Cl)c1)c1ccccc1O`, the MIC in the data set on Enterococcus faecalis [2] is 50 µM (≈ 17.8 µg/mL); in the data set on Staphylococcus aureus [4], 100 µM (≈ 35.6 µg/mL); with Staphylococcus aureus [5], 50 µM (≈ 17.8 µg/mL); with Staphylococcus aureus [6], 50 µM (≈ 17.8 µg/mL); with Staphylococcus aureus [7], 100 µM (≈ 35.6 µg/mL); in the data set with Staphylococcus aureus [9], 50 µM (≈ 17.8 µg/mL). The MIC in the data set on Enterococcus faecalis [12] came to 50 µM (≈ 17.8 µg/mL); in the data set on Staphylococcus aureus [13], 100 µM (≈ 35.6 µg/mL); in the data set on Enterococcus faecalis [15], 100 µM (≈ 35.6 µg/mL); in the data set with Enterococcus faecalis [20], 50 µM (≈ 17.8 µg/mL). Moreover, the outcome with Klebsiella pneumoniae, with Pseudomonas aeruginosa, in the data set on Cell membrane [21] and in the data set with Escherichia coli was inactive. The IC50 in [19] stood at 1170 nM.
